Where “and” joins values, the source holds several entries; their conditions need not be identical. Equal values may be shown once.

These results are taken from ChEMBL document CHEMBL1122263, “Resolution and absolute configuration of an ergoline-related dopamine agonist, trans-4,4a,5,6,7,8,8a,9-Octahydro-5-propyl-1H(or 2H)-pyrazolo[3,4-g]quinoline” (J Med Chem, 1983).

Assay [1] has as its system Rattus norvegicus. In words: Effect on turning behavior in male rats with unilateral 6-OH-Dopamine-induced lesions of the nigrostriatal tract at 100 ug/kg i.p. Format: functional. An outline of the steps: (§1)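 Rats carrying unilateral 6-hydroxydopamine lesions of the nigrostriatal tract, six per group, dosed ip. Contralateral turning recorded as: % of rats making at least one turn/min for 15 min; average turns in the first 15 min after turning began; turns in the first hour; and duration of turning in hours.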

Assay [2] concerns Rattus norvegicus. In words: Effect on Turning behavior in male rats with unilateral 6-hydroxydopamine-induced lesions of the nigrostriatal tract at 500 ug/kg ip. The class given is functional. The essentials:
as §1

Assay [3] is filed under the species Rattus norvegicus. Put plainly: Effect of lordotic behavior of rats preinjection lordosis-to-mount ratio. Format: functional. The essentials:
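Chronically ovariectomized Long-Evans hooded rats primed with 100 μg estrone sc in sesame oil 48 h before testing. Lordosis-to-mount ratio scored over 15 mounts by a sexually active male before injection. Drug given sc at 25 μg/kg in 1 mM ascorbic acid/1 mM acetic acid; retested 90 min later. N = 20; X ± SE.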

Assay [4] relates to Rattus norvegicus. Put plainly: Hypotensive activity when administered iv in pentobarbital-anesthetized, spontaneously hypertensive rats, at a dose 0.1 ug/kg. The class given is functional.
Assay [5] deals with Rattus norvegicus. Put plainly: Hypotensive activity when administered iv in pentobarbital-anesthetized, spontaneously hypertensive rats, at a dose 1 ug/Kg. Format: functional. An outline of the steps: (§2)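 Spontaneously hypertensive rats under pentobarbital anesthesia, arterial BP recorded. Dosing iv, ip or intragastric at 1–1000 μg/kg. Value is maximum % change in BP, taken immediately after iv or within 30 min after ip/ig dosing. Mean ± SE of four rats.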

The test system of assay [6] is Rattus norvegicus. Put plainly: Hypotensive activity when administered iv in pentobarbital-anesthetized, spontaneously hypertensive rats, at a dose 10 ug/Kg. The class given is functional. An outline of the steps:
as §2

The subject of assay [7] is Rattus norvegicus. Put plainly: Hypotensive activity when administered iv in pentobarbital-anesthetized, spontaneously hypertensive rats, at a dose 100 ug/Kg. The class given is functional. The essentials:
as §2

Assay [8] concerns Rattus norvegicus. Put plainly: Hypotensive activity when administered iv in pentobarbital-anesthetized, spontaneously hypertensive rats, at a dose 1000 ug/Kg. Format: functional. An outline of the steps:
as §2

The subject of assay [9] is Rattus norvegicus. Put plainly: Effect (% reduction) on serum levels in reserpinized male rats at a dose, 0.03 umol/kg. Format: functional. An outline of the steps: (§3)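 Prolactin assay in reserpinized male rats, run by standard methods. Doses given orally; value is % reduction of serum prolactin versus control. Significance set at p < 0.05.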
Assay [10] relates to Rattus norvegicus. Put plainly: Effect (% reduction) on serum levels in reserpinized male rats at a dose, 0.17 umol/kg. Format: functional. The essentials: as §3
For assay [11], the system named is Rattus norvegicus. In words: Effect (% reduction) on serum levels in reserpinized male rats at a dose, 0.3 umol/kg. The class given is functional. An outline of the steps: as §3
Assay [12] has as its system Rattus norvegicus. In words: Effect (% reduction) on serum levels in reserpinized male rats at a dose,0.017 umol/kg. Format: functional. An outline of the steps:
as §3

Assay [13] has as its system Felis catus. In words: Effect of iv injection on arterial blood pressure in the anesthetized, normotensive cat at a dose 100 ug/kg. The class given is functional.
Assay [14] relates to Felis catus. In words: Effect of iv injection on arterial blood pressure in the anesthetized, normotensive cat at a dose 10 ug/kg. Format: functional.
Assay [15] has as its system Canis familiaris. In words: Effect of iv injection on arterial blood pressure in the anesthetized, normotensive dog at a dose 1000 ug/kg. Format: functional, Canis lupus familiaris.
In assay [16] the test system is Canis familiaris. In words: Effect of iv injection on arterial blood pressure in the anesthetized, normotensive dog at a dose 100 ug/kg. The class given is functional, Canis lupus familiaris.
Assay [17] concerns Canis familiaris. Put plainly: Effect of iv injection on arterial blood pressure in the anesthetized, normotensive dog at a dose 10 ug/kg. Format: functional, Canis lupus familiaris.
Assay [18] concerns Canis familiaris. Put plainly: Effect of iv injection on arterial blood pressure in the anesthetized, normotensive dog at a dose 1 ug/kg. Format: functional, Canis lupus familiaris.
Assay [19] deals with Rattus norvegicus. Put plainly: Hypotensive activity when administered iv in pentobarbital-anesthetized, spontaneously hypertensive rats, at a dose 1 ug/kg. The class given is functional. The essentials: as §2
Assay [20] deals with Rattus norvegicus. In words: Hypotensive activity when administered ig in pentobarbital-anesthetized, spontaneously hypertensive rats, at a dose 1000 ug/kg. The class given is functional. An outline of the steps: as §2
For assay [21], the system named is Rattus norvegicus. In words: Hypotensive activity when administered ig in pentobarbital-anesthetized, spontaneously hypertensive rats, at a dose 100 ug/kg. The class given is functional. An outline of the steps:
as §2

Assay [22] relates to Rattus norvegicus. In words: Hypotensive activity when administered ig in pentobarbital-anesthetized, spontaneously hypertensive rats, at a dose 10 ug/kg. Format: functional. The essentials: as §2
Assay [23] relates to Rattus norvegicus. Put plainly: Hypotensive activity when administered ip in pentobarbital-anesthetized, spontaneously hypertensive rats, at a dose 1000 ug/kg. The class given is functional. An outline of the steps:
as §2

Assay [24] concerns Rattus norvegicus. In words: Hypotensive activity when administered ip in pentobarbital-anesthetized, spontaneously hypertensive rats, at a dose 100 ug/kg. Format: functional. An outline of the steps:
as §2

Assay [25] relates to Rattus norvegicus. In words: Hypotensive activity when administered ip in pentobarbital-anesthetized, spontaneously hypertensive rats, at a dose 10 ug/kg. The class given is functional. The essentials:
as §2

Assay [26] relates to Rattus norvegicus. In words: Hypotensive activity when administered iv in pentobarbital-anesthetized, spontaneously hypertensive rats, at a dose 1000 ug/kg. Format: functional. An outline of the steps: as §2
Assay [27] has as its system Rattus norvegicus. Put plainly: Hypotensive activity when administered iv in pentobarbital-anesthetized, spontaneously hypertensive rats, at a dose 100 ug/kg. Format: functional. The essentials: as §2
Assay [28] relates to Rattus norvegicus. Put plainly: Hypotensive activity when administered iv in pentobarbital-anesthetized, spontaneously hypertensive rats, at a dose 10 ug/kg. The class given is functional. An outline of the steps: as §2
Assay [29] has as its system Rattus norvegicus. Put plainly: Effect of iv injection on arterial blood pressure in the anesthetized, spontaneously hypertensive rat at a dose 1 ug/kg.
Assay [30] relates to Rattus norvegicus. In words: Effect of iv injection on arterial blood pressure in the anesthetized, spontaneously hypertensive rat at a dose 10 ug/kg.
The test system of assay [31] is Rattus norvegicus. Put plainly: Effect of iv injection on arterial blood pressure in the anesthetized, spontaneously hypertensive rat at a dose 100 ug/kg.
Assay [32] relates to Rattus norvegicus. Put plainly: Effect of iv injection on arterial blood pressure in the anesthetized, spontaneously hypertensive rat at a dose 1000 ug/kg.

For `CCCN1CCC[C@@H]2Cc3n[nH]cc3CC21` (single isomer, unassigned; (+)), the Activity in the assay with Rattus norvegicus [1] is 0% and 0; in the assay on Rattus norvegicus [2], 0%. Also, in the assay filed under Rattus norvegicus [3], the L/M ratio turned out to be 0.12. Also, the BP change with Rattus norvegicus [4] is given as -8.5%; in the assay on Rattus norvegicus [5], -5.1%; in the assay with Rattus norvegicus [6], -5%; in the assay on Rattus norvegicus [7] it was -4.6%; in the assay with Rattus norvegicus [8], -6.4%.
`CCCN1CCC[C@@H]2Cc3n[nH]cc3CC21` (single isomer, unassigned; (-)) registered an Activity in the assay with Rattus norvegicus [2] of 100%. Also, the BP change is recorded as -7.7% with Rattus norvegicus [4], -14.3% with Rattus norvegicus [5], -25.2% in the assay with Rattus norvegicus [6] and -38.6% in the assay on Rattus norvegicus [7]. The Reduction with Rattus norvegicus [9] was 38%; with Rattus norvegicus [10] it was 73%; in the assay with Rattus norvegicus [11], 88%; in the assay with Rattus norvegicus [12], 26%.
Take `CCCN1CCC[C@@H]2Cc3n[nH]cc3CC21` (mixture of isomers): the BP change is given as -45% in the assay with Felis catus [13]; -23% with Felis catus [14]; -46% in the assay on Canis familiaris [15]; -45% with Canis familiaris [16]; -34% in the assay on Canis familiaris [17]; -15% with Canis familiaris [18]. In addition, the BP change in the assay with Rattus norvegicus [19] is given as -12.7%; in the assay on Rattus norvegicus [20], -50.7%; with Rattus norvegicus [21] it was -27.6%; in the assay with Rattus norvegicus [22], -5.4%; with Rattus norvegicus [23] it was -45.7%; with Rattus norvegicus [24] it was -40.5%. Moreover, the BP change in the assay with Rattus norvegicus [25] is -6.1%; with Rattus norvegicus [26] it was -52.2%; with Rattus norvegicus [27], -32%; with Rattus norvegicus [28], -22.4%; in the assay on Rattus norvegicus [29], -13%; with Rattus norvegicus [30] it was -22%. For the same molecule, the values for the BP change with Rattus norvegicus [31] and in the assay with Rattus norvegicus [32] were -32% and -52%, respectively. In addition, the Reduction in the assay with Rattus norvegicus [9] came out at 20%; in the assay with Rattus norvegicus [10], 65%; with Rattus norvegicus [11], 76%; with Rattus norvegicus [12], 19%.
In the assay with Rattus norvegicus [2], `CN1CCc2cccc3c2[C@H]1Cc1ccc(O)c(O)c1-3` [APOMORPHINE] returned an Activity of 100%.
